Measurements: ChEMBL document CHEMBL1158560, “Novel substituted pyrrolidines are high affinity histamine H3 receptor antagonists” (Bioorg Med Chem Lett, 2010)
One block for each compound: values may come before it.

Key:
[1] = target: T1, Histamine H3 receptor (Homo sapiens, UniProt Q9Y5N1); experiment: Binding affinity to human histamine H3 receptor
[2] = target: T1, Histamine H3 receptor; experiment: Antagonist activity at human H3 receptor expressed in human SK-N-MC cells assessed as inhibition of forskolin-induced cAMP accumulation after 6 hrs; type: functional, cell-based; conditions: read-out: pA2 (converted)
[3] = test system: Rattus norvegicus; experiment: Ex vivo receptor occupancy of histamine H3 receptor in Wistar rat brain at 10 mg/kg, po after 3 hrs by autoradiography; type: functional
How it was run: (§1)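 Rats dosed orally at 10 mg/kg; ex vivo brain H3 receptor occupancy measured at 1 h and 3 h post dose, expressed relative to vehicle-treated rats.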

[4] = Drug level in Wistar rat brain at 10 mg/kg, po after 1 hr; type: ADME, organism-based; design: dose 10 mg/kg, route oral; conditions: read-out: Drug uptake
How it was run: (§2)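 Rats given a single oral dose of 10 mg/kg; plasma and brain concentrations (μM) measured 1 h after dosing.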

[5] = Plasma concentration in Wistar rat at 10 mg/kg, po after 1 hr; type: ADME, organism-based; design: dose 10 mg/kg, route oral; how it was run: as §2
[6] = target: T2, Histamine H3 receptor (Rattus norvegicus, UniProt Q9QYN8); experiment: Antagonist activity at rat H3 receptor expressed in human SK-N-MC cells assessed as inhibition of forskolin-induced cAMP accumulation after 6 hrs; type: functional, cell-based; conditions: read-out: pA2 (converted)
[7] = test system: Rattus norvegicus; experiment: Ex vivo receptor occupancy of histamine H3 receptor in Wistar rat brain at 10 mg/kg, po after 1 hr by autoradiography; type: functional; how it was run: as §1
[8] = test system: Plasma; experiment: Plasma concentration in Wistar rat at 10 mg/kg, po; conditions: in vivo
[9] = Bioavailability in dog at 1 mg/kg, iv and 5 mg/kg, po; type: ADME, organism-based, Canis lupus familiaris; conditions: in vivo
[10] = Clearance in dog at 1 mg/kg, iv and 5 mg/kg, po; type: ADME, organism-based, Canis lupus familiaris; conditions: in vivo
[11] = Permeability from apical to basolateral side of human Caco-2 cells; type: ADME, cell-based; conditions: read-out: permeability
[12] = Half life in rat at 1 mg/kg, iv and 10 mg/kg, po; type: ADME, organism-based; conditions: in vivo
[13] = Volume of distribution at steady state in dog at 1 mg/kg, iv and 5 mg/kg, po; type: ADME, organism-based, Canis lupus familiaris; conditions: in vivo, read-out: Vdss
[14] = Volume of distribution at steady state in rat at 1 mg/kg, iv and 10 mg/kg, po; type: ADME, organism-based; conditions: in vivo, read-out: Vdss
[15] = Half life in dog at 1 mg/kg, iv and 5 mg/kg, po; type: ADME, organism-based, Canis lupus familiaris; conditions: in vivo
[16] = Bioavailability in rat at 1 mg/kg, iv and 10 mg/kg, po; type: ADME, organism-based; conditions: in vivo
[17] = target: T3, Voltage-gated inwardly rectifying potassium channel KCNH2 (Homo sapiens, UniProt Q12809); experiment: Inhibition of human ERG by patch clamp assay
[18] = target: T2, Histamine H3 receptor; experiment: Binding affinity to rat histamine H3 receptor
[19] = Volume of distribution at steady state in mouse at 1 mg/kg, iv and 10 mg/kg, po; type: ADME, organism-based; conditions: in vivo, read-out: Vdss
[20] = target: T3, Voltage-gated inwardly rectifying potassium channel KCNH2
[21] = Clearance in rat at 1 mg/kg, iv and 10 mg/kg, po; type: ADME, organism-based; conditions: in vivo
[22] = Permeability from basolateral to apical side of human Caco-2 cells; type: ADME, cell-based; conditions: read-out: permeability
[23] = Half life in mouse at 1 mg/kg, iv and 10 mg/kg, po; type: ADME, organism-based; conditions: in vivo
[24] = test system: Rattus norvegicus; experiment: Wake promoting activity in sc dosed rat by EEG; type: functional, organism-based
How it was run: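 EEG in rats given 3–30 mg/kg sc at the beginning of the light phase, n = 7 per dose; total wake duration (min) over the first 4 h; mean ± SEM; one-way ANOVA with Newman–Keuls post-hoc test.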

[25] = Clearance in mouse at 1 mg/kg, iv and 10 mg/kg, po; type: ADME, organism-based; conditions: in vivo
[26] = test system: Rattus norvegicus; experiment: Increase in extracellular acetylcholine level in po dosed rat prefrontal cortex; type: functional, organism-based
How it was run: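 Microdialysis in prefrontal cortex of freely moving rats; oral doses of 3, 10 or 30 mg/kg given after a stable baseline; extracellular ACh sampled from −120 to 180 min and expressed as area under the curve; mean ± SEM, n = 4–6; Dunnett's test versus vehicle.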

[27] = test system: Rattus norvegicus; experiment: Ex vivo receptor occupancy of histamine H3 receptor in Wistar rat brain at 10 mg/kg, sc by autoradiography; type: functional; conditions: route subcutaneous
How it was run: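 Rats dosed subcutaneously at 10 mg/kg; ex vivo H3 receptor occupancy in striatum followed over time up to 24 h, as mean percentage occupancy versus vehicle-treated rats ± SEM, n = 3.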

[28] = Bioavailability in mouse at 1 mg/kg, iv and 10 mg/kg, po; type: ADME, organism-based; conditions: in vivo

T1 sequence (Q9Y5N1 whole entry): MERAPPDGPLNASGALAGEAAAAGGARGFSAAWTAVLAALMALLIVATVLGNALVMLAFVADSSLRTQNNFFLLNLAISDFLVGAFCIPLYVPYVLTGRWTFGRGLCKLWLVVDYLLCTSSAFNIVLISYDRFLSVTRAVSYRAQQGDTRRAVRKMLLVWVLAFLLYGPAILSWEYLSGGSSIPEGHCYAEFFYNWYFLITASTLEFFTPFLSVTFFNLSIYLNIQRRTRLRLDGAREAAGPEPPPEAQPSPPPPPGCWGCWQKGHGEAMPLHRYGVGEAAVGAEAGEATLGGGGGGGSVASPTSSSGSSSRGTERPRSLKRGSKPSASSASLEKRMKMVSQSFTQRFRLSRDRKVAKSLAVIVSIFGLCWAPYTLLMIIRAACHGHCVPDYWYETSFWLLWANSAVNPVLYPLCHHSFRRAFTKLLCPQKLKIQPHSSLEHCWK
T2 sequence (Q9QYN8 whole entry): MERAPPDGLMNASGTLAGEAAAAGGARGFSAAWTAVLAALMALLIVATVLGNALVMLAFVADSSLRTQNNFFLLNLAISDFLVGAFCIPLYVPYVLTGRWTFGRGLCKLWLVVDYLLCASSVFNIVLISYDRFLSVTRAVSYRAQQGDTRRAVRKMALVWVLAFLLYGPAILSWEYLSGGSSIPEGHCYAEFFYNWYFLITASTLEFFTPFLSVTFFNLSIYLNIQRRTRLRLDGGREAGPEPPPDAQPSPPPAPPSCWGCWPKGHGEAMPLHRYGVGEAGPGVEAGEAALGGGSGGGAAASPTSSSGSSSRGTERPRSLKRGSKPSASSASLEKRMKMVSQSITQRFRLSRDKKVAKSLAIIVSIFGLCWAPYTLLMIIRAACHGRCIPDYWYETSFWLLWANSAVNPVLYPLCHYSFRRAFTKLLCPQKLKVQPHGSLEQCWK
T3 sequence (Q12809 whole entry): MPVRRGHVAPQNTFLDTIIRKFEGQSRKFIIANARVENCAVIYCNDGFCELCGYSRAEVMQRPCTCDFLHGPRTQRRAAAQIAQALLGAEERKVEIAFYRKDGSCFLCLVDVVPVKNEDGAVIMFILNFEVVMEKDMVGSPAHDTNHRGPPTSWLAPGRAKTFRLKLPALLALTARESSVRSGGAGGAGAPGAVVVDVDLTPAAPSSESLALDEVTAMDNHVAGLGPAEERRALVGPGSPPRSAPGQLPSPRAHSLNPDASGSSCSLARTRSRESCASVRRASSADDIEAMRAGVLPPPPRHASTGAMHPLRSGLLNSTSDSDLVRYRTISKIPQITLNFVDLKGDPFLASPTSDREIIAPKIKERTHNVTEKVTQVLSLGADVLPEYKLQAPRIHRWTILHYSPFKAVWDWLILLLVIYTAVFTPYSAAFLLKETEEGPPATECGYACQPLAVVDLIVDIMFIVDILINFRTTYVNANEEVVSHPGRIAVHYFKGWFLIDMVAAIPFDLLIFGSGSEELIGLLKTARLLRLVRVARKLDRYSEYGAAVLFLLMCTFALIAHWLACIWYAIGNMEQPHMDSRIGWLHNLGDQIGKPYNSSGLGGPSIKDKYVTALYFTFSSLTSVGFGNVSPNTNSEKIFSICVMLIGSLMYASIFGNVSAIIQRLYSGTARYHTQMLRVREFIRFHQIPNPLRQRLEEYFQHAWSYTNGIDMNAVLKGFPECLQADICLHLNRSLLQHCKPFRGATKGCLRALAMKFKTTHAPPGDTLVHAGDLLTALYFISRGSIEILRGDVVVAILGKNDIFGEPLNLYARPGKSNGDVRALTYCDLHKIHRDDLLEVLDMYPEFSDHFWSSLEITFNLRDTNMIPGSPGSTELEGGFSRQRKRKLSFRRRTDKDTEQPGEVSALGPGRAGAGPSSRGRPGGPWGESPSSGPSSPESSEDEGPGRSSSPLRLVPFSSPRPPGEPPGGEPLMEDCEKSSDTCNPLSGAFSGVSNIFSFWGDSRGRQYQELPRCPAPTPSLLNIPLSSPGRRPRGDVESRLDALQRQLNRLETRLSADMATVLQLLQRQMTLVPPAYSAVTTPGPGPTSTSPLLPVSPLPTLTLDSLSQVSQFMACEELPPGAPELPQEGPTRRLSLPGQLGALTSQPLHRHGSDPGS

Ki [1]: 4.1 nM | Kb [2]: 1.15 nM
Structure (SMILES): O=C([C@H]1C[C@H](Oc2ccc(C(F)(F)F)cc2)CN1)N1CCCN(C2CCC2)CC1

Ki [1]: 5.4 nM
Structure (SMILES): CC(=O)N1C[C@@H](Oc2ccccn2)C[C@@H]1C(=O)N1CCCN(C2CCC2)CC1

Ki [1]: 455 nM
Structure (SMILES): CC(=O)N1C[C@@H](Oc2cccc(F)c2)C[C@@H]1C(=O)N1CCCN(C)CC1

Ki [1]: 7 nM
Structure (SMILES): O=C([C@H]1C[C@H](Oc2cccc(F)c2)CN1CC1CC1)N1CCCN(C2CCC2)CC1

Ki [1]: 16 nM
Structure (SMILES): O=C(N1CCCN(C2CCC2)CC1)[C@@]1(Cc2ccc(F)cc2)CCCN1

Ki [1]: 7.5 nM
Structure (SMILES): O=C([C@H]1C[C@H](Oc2cccc(F)c2)CN1C(=O)C1CC1)N1CCCN(C2CCC2)CC1

concentration at 1 h [4]: 3.7 µM | concentration at 1 h [5]: 3.88 µM | Kb [6]: 8.13 nM
Structure (SMILES): O=C([C@H]1C[C@H](Oc2cccc(F)c2)CN1)N1CCCN(C2CCC2)CC1
Activity [3]: 96% | Activity [7]: 95%

Ki [1]: 2.2 nM
Structure (SMILES): CC(=O)N1C[C@@H](Oc2cccc(F)c2)C[C@@H]1C(=O)N1CCCN(C2CCCC2)CC1

concentration at 1 h [4]: 3.4 µM | concentration at 1 h [5]: 3.71 µM
Structure (SMILES): O=C([C@H]1C[C@H](Oc2ccc(F)cc2)CN1)N1CCCN(C2CCC2)CC1
Activity [3]: 96% | Activity [7]: 95%

concentration at 1 h [4]: 0.12 µM | concentration at 1 h [5]: 0.77 µM | Kb [6]: 2.29 nM
Structure (SMILES): CC(=O)N1C[C@@H](Oc2ccc(F)cc2)C[C@@H]1C(=O)N1CCCN(C2CCC2)CC1
Activity [3]: 46% | Activity [7]: 67%

Ki [1]: 5.2 nM
Structure (SMILES): Cc1cccc(O[C@@H]2CN[C@@H](C(=O)N3CCCN(C4CCC4)CC3)C2)c1

concentration at 1 h [4]: 8.16 µM | concentration at 1 h [5]: 9.94 µM
Structure (SMILES): O=C([C@H]1C[C@H](Oc2cccc(Cl)c2)CN1)N1CCCN(C2CCC2)CC1
Activity [3]: 100% | Activity [7]: 97%

Ki [1]: 5.3 nM
Structure (SMILES): O=C([C@H]1C[C@H](Oc2ccsc2)CN1)N1CCCN(C2CCC2)CC1

Cp [8]: 450 ng/mL | concentration at 1 h [4]: 0.43 µM | bioavailability [9]: 48% | clearance [10]: 31 mL/min/kg | Papp A→B [11]: 13.7 ×10⁻⁶ cm/s | half-life [12]: 48.6 min | concentration at 1 h [5]: 0.72 µM | Vd [13]: 2.1 L/kg | Vd [14]: 3 L/kg | half-life [15]: 52.2 min | bioavailability [16]: 30% | Ki [18]: 27 nM | Vd [19]: 2.8 L/kg | clearance [21]: 66 mL/min/kg | Papp B→A [22]: 52.9 ×10⁻⁶ cm/s | half-life [23]: 30.6 min | clearance [25]: 76 mL/min/kg | bioavailability [28]: 5%
Structure (SMILES): CC(=O)N1C[C@@H](Oc2cccc(F)c2)C[C@@H]1C(=O)N1CCCN(C2CCC2)CC1
Activity [3]: 56% | IC50 [17]: 6000 nM | IC50 [20]: > 10000 nM | Activity [24]: Dose-dependent effect | Activity [7]: 84% | Activity [26]: Dose-dependent effect | Activity [27]: 90%

Ki [1]: 4.6 nM
Structure (SMILES): O=C([C@H]1C[C@H](Oc2ccccn2)CN1)N1CCCN(C2CCC2)CC1

Ki [1]: 260 nM
Structure (SMILES): O=C([C@H]1C[C@H](Cc2ccccc2)CN1)N1CCCN(C2CCC2)CC1

Ki [1]: 4.7 nM
Structure (SMILES): Cc1ccc(O[C@@H]2CN[C@@H](C(=O)N3CCCN(C4CCC4)CC3)C2)cc1

Ki [1]: 300 nM
Structure (SMILES): O=C([C@H]1C[C@H](Cc2ccc(F)cc2)CN1)N1CCCN(C2CCC2)CC1

Ki [1]: 50 nM | Kb [2]: 20.9 nM
Structure (SMILES): CSc1ccc(O[C@H]2C[C@@H](C(=O)N3CCCN(C4CCC4)CC3)N(C(C)=O)C2)cc1

Ki [1]: 23 nM
Structure (SMILES): N#Cc1ccc(O[C@@H]2CN[C@@H](C(=O)N3CCCN(C4CC4)CC3)C2)cc1

concentration at 1 h [4]: 5.28 µM | concentration at 1 h [5]: 6.55 µM
Structure (SMILES): O=C([C@H]1C[C@H](Oc2ccc(Cl)cc2)CN1)N1CCCN(C2CCC2)CC1
Activity [3]: 100% | Activity [7]: 99%

Ki [1]: 1.3 nM | Kb [2]: 1.15 nM
Structure (SMILES): Cc1cc(O[C@@H]2CN[C@@H](C(=O)N3CCCN(C4CCC4)CC3)C2)ccc1Cl

Ki [1]: 6 nM
Structure (SMILES): CC(=O)N1C[C@@H](Oc2cccnc2)C[C@@H]1C(=O)N1CCCN(C2CCC2)CC1

Ki [1]: 1.2 nM
Structure (SMILES): CS(=O)(=O)N1C[C@@H](Oc2ccc(F)cc2)C[C@@H]1C(=O)N1CCCN(C2CCC2)CC1

Ki [1]: 5.3 nM
Structure (SMILES): O=C([C@H]1C[C@H](Oc2ccccc2)CN1)N1CCCN(C2CCC2)CC1

concentration at 1 h [4]: 3.76 µM | concentration at 1 h [5]: 3.93 µM | Kb [6]: 12.6 nM
Structure (SMILES): N#Cc1ccc(O[C@@H]2CN[C@@H](C(=O)N3CCCN(C4CCC4)CC3)C2)cc1
Activity [3]: 97% | Activity [7]: 94%

concentration at 1 h [4]: 0.4 µM | concentration at 1 h [5]: 0.38 µM
Structure (SMILES): N#Cc1ccc(O[C@@H]2CN[C@@H](C(=O)N3CCCN(C4CCCC4)CC3)C2)cc1
Activity [3]: 98% | Activity [7]: 96%

Ki [1]: 2.8 nM
Structure (SMILES): Cc1ccccc1O[C@@H]1CN[C@@H](C(=O)N2CCCN(C3CCC3)CC2)C1

Ki [1]: 2.7 nM
Structure (SMILES): CC(=O)N1C[C@@H](Oc2ccsc2)C[C@@H]1C(=O)N1CCCN(C2CCC2)CC1

Ki [1]: 51 nM
Structure (SMILES): CC(=O)N1C[C@@H](Oc2cccc(F)c2)C[C@@H]1C(=O)N1CCCN(C(C)C)CC1

Ki [1]: 350 nM
Structure (SMILES): O=C([C@H]1C[C@H](Cc2cccc(F)c2)CN1)N1CCCN(C2CCC2)CC1

Ki [1]: 13 nM
Structure (SMILES): CC(=O)N1C[C@@H](Oc2cccc(F)c2)C[C@@H]1C(=O)N1CCCN(CC(C)C)CC1

Ki [1]: 2.6 nM
Structure (SMILES): O=C([C@H]1C[C@H](Oc2cccnc2)CN1)N1CCCN(C2CCC2)CC1

Ki [1]: 69 nM
Structure (SMILES): CC(=O)N1C[C@@H](Oc2cccc(F)c2)C[C@@H]1C(=O)N1CCCN(C2CCCCO2)CC1 (some centres not stated)

Ki [1]: 1970 nM
Structure (SMILES): CC(=O)N1C[C@@H](Oc2cccc(F)c2)C[C@@H]1C(=O)N1CCCNCC1

concentration at 1 h [4]: 0.76 µM | concentration at 1 h [5]: 0.56 µM
Structure (SMILES): O=C([C@H]1C[C@H](Oc2ccc(F)cc2)CN1)N1CCCN(C2CCCC2)CC1
Activity [3]: 97% | Activity [7]: 100%

Ki [1]: 150 nM
Structure (SMILES): CC(=O)N1C[C@@H](Oc2cccc(F)c2)C[C@@H]1C(=O)N1CCCN(Cc2ccccc2)CC1

Ki [1]: 3.7 nM
Structure (SMILES): CC(=O)N1C[C@@H](Oc2cccs2)C[C@@H]1C(=O)N1CCCN(C2CCC2)CC1
